From ChEMBL document CHEMBL3351408, “Bioactive diterpenoids and flavonoids from the aerial parts of Scoparia dulcis” (J Nat Prod, 2014) come the findings set out here.

Experiment [1] concerns the target T1, Peroxisome proliferator-activated receptor gamma (Mus musculus) (UniProt P37238).
T1 sequence (whole entry): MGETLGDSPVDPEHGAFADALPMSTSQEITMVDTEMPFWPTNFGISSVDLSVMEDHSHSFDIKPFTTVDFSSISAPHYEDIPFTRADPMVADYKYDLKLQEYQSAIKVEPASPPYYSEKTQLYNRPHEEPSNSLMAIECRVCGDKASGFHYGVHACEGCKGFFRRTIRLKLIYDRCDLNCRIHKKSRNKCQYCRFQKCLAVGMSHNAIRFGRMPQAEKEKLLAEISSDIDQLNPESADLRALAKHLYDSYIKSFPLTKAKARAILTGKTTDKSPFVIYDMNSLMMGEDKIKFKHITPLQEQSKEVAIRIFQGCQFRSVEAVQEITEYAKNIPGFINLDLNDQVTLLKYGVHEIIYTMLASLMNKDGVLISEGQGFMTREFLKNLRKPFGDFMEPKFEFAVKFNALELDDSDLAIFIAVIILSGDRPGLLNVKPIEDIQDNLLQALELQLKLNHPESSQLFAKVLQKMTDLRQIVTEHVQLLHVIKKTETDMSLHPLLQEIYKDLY
Put plainly: Agonist activity at mouse PPARgamma expressed in HEK293 cells co-expressing with Gal4 reporter vector assessed as fold activation after 24 hrs by dual-luciferase reporter assay. The class given is cell-based. The essentials: (§1)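 HEK-293 cells grown in DMEM with 10% FBS at 37 °C under 5% CO2 and plated at 1 × 10^4 cells/well. Cells co-transfected with pCMX-Gal-mPPARγ-LBD and MH100×4TK-Luc reporter, using Renilla as internal control. Compounds added at a range of concentrations for 24 h, then dual-luciferase read-out. EC50 is the concentration giving half-maximal fold activation; Emax is the maximal fold activation. Means ± SD from four independent experiments.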

Experiment [2] has as its target T2, Peroxisome proliferator-activated receptor gamma (Mus musculus, UniProt P37238).
T2 sequence (P37238 whole entry): T1 sequence (whole entry)
Put plainly: Agonist activity at mouse PPARgamma expressed in HEK293 cells co-expressing with Gal4 reporter vector after 24 hrs by dual-luciferase reporter assay. Type of experiment: cell-based. Put shortly:
as §1

Experiment [3] in a line: Inhibition of Saccharomyces cerevisiae alpha-glucosidase.

`C=C1[C@@H](CC/C(C)=C/CO)[C@@]2(C)CCC[C@](C)(C(=O)O)[C@@H]2[C@H](OC(=O)c2ccccc2)[C@H]1OC(C)=O`: the Emax in experiment [1] is 24.7. In addition, the 50% effective concentration (EC50) in experiment [2] was found to be 0.9 µM.

On to `CC(=O)O[C@@H]1[C@@H](OC(=O)c2ccccc2)[C@@H]2[C@](C)(CCC[C@@]2(C)C(=O)O)[C@H](CC/C(C)=C/CO)[C@@]12CO2`, for which the EC50 in experiment [2] is above 100 µM.

Consider `C=C1[C@@H](CC/C(C)=C/CO)[C@@]2(C)CCC[C@](C)(C(=O)O)[C@@H]2[C@H](OC(=O)c2ccccc2)[C@H]1O`, for which the EC50 in experiment [2] was above 100 µM.

In turn, `COc1ccc(-c2oc3cc(O)cc(O)c3c(=O)c2O[C@@H]2O[C@H](COC(=O)/C=C/c3ccc(O)cc3)[C@@H](O)[C@H](O)[C@H]2O)cc1OC` had a half-maximal effective concentration (EC50) in experiment [2] above 100 µM.

In experiment [2], `O=c1cc(-c2ccc(O)cc2)oc2c([C@@H]3OC[C@H](O)[C@H](O)[C@H]3O)c(O)cc(O)c12` displayed an EC50 above 100 µM.

Regarding `COc1ccc(-c2cc(=O)c3c(O)c(OC)c(O)c(OC)c3o2)cc1O`, the Emax in experiment [1] is 2. In experiment [2], this molecule came in with a concentration giving a half-maximal response (EC50) of 4.3 µM.

On to `CN(CCOc1ccc(CC2SC(=O)NC2=O)cc1)c1ccccn1` (centres undefined), for which the Emax in experiment [1] amounted to 11.8.

In experiment [2], `C[C@@]12CC[C@]3(C1)[C@H](CC2=O)C[C@@H](OC(=O)c1ccccc1)[C@@H]1[C@]3(C)CCC[C@]1(C)C(=O)O` [4-EPI-SCOPADULCIC ACID B] registered an EC50 above 100 µM. In addition, in experiment [3], the 50% inhibitory concentration (IC50) is 0.0146 mM.

Take `C[C@H]1O[C@H](O[C@H]2[C@H](O)[C@@H](O)[C@@H](O[C@H]3[C@H](O)[C@@H](O)C(O)O[C@@H]3CO)O[C@@H]2CO)[C@H](O)[C@@H](O)[C@@H]1N[C@H]1C=C(CO)[C@@H](O)[C@H](O)[C@H]1O` (some centres undefined) [ACARBOSE]: the IC50 in experiment [3] turned out to be 3.76 mM.

Regarding `O=c1cc(-c2ccc(O)cc2)oc2cc(O)cc(O)c12` [APIGENIN], the Emax in experiment [1] came out at 3.4. The molecule further showed an EC50 in experiment [2] of 24.9 µM.

`C=C(C)[C@@H]1CC[C@]2(C(=O)O)CC[C@]3(C)[C@H](CC[C@@H]4[C@@]5(C)CC[C@H](O)C(C)(C)[C@@H]5CC[C@]43C)[C@@H]12` [BETULINIC ACID] displayed a concentration for a half-maximal effect (EC50) in experiment [2] above 100 µM.

For the molecule `COc1c(O)cc2oc(-c3ccc(O)cc3)cc(=O)c2c1O` [HISPIDULIN], in experiment [1], the Emax came to 11.3. In experiment [2], this molecule had a concentration giving a half-maximal response (EC50) of 7.3 µM.

`COc1c(O[C@@H]2O[C@H](CO)[C@@H](O)[C@H](O)[C@H]2O)cc2oc(-c3ccc(O)cc3)cc(=O)c2c1O` [HISPIDULOSIDE] returned an EC50 in experiment [2] above 100 µM.

As to `O=c1cc(-c2ccc(O)c(O)c2)oc2cc(O)cc(O)c12` [LUTEOLIN], the Emax in experiment [1] was 7.6. For the same molecule, in experiment [2], the 50% effective concentration (EC50) came out at 2.3 µM.

As for `COc1ccc(-c2cc(=O)c3c(O)c(OC)c(O[C@@H]4O[C@H](CO[C@@H]5O[C@@H](C)[C@H](O)[C@@H](O)[C@H]5O)[C@@H](O)[C@H](O)[C@H]4O)cc3o2)cc1` [PECTOLINARIN], the half-maximal effective concentration (EC50) in experiment [2] is above 100 µM.

`C=C1C[C@@H](OC(=O)c2ccccc2)[C@@H]2[C@](C)(CCC[C@@]2(C)C(=O)O)[C@@H]1CC/C(C)=C/CO` [SCOPARIC ACID A]: the 50% effective concentration (EC50) in experiment [2] is above 100 µM.

For `O=c1cc(-c2ccc(O)cc2)oc2cc(O)c(O)c(O)c12` [SCUTELLAREIN], in experiment [1], the Emax worked out at 3.4. In experiment [2], a half-maximal response (EC50) required 16.4 µM.
